Several values for one entry are separate records, joined by “and”; a condition that tells them apart may be missing. Equal entries are not always repeated.
Experiments:
CFTR = settings: read-out: IC50, block of CFTR chloride conductance; full block; cited from earlier work
[1] = system: cholera toxin-induced intestinal fluid secretion; settings: in vivo; cited from earlier work
[2] = cited from earlier work
[3] = Solubility in phosphate buffered saline by LC/MS; format: physicochemical; settings: for Increase of water solubility compared with CFTRinh-172: in saline
How it was run: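 Saturated solution made by adding DMSO stock to phosphate buffered saline (final DMSO 2%). Sonicated 5 min at 25 °C, shaken 1 h at room temperature, then centrifuged at 15 000 rpm for 1 h. Supernatant quantified by LC/MS peak area against per-compound standard curves (1–15 or 1–100 μM, linear r > 0.998).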

FRT cells = assay: Cytotoxicity, crystal violet staining; format: cell-based; settings: 50 μM, 48 h, crystal violet staining vs vehicle-treated cultures
How it was run: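 Confluent FRT monolayers exposed to test compound for 2 days, washed 3 times, fixed for 30 min and stained with 0.5% crystal violet for 10 min. Dye extracted in Sorenson's buffer (0.1 M sodium citrate, 50% ethanol, pH 4.2) and read at 650 nm absorbance. Percent staining from 8 wells per test, referenced to cell-free blanks and vehicle-treated cells.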

MDCK cell model = settings: cited from earlier work
human wildtype CFTR = human wildtype CFTR (Homo sapiens, UniProt P13569); assay: Short-circuit current measurement of CFTR inhibition; format: cell-based; settings: for CFTR inhibition activity (in words): short-circuit current, statements in running text; for IC50 (μM) / IC50: FRT cells expressing human wildtype CFTR; for IC50: IC50 (μM)
How it was run: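 FRT cells stably expressing human wildtype CFTR, grown on 1 cm2 filters to >1,000 Ω.cm2. Basolateral membrane permeabilized with amphotericin B (250 μg/ml, 30 min). Basolateral buffer in mM: 130 NaCl, 10 Na-HEPES, 10 glucose, pH 7.3. Apical side had 65 mM NaCl swapped for gluconate, giving a Cl− gradient. 37 °C, 95% O2/5% CO2. CFTR activated with 100 μM CPT-cAMP, then inhibitor added at stepped concentrations. Voltage-clamped apical current recorded; IC50 fitted.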

[4] = Table 1, variations in Rings A and C
[5] = Table 2, variations in Ring B and Linkers 1 and 2

Chain of human wildtype CFTR (P13569 whole entry): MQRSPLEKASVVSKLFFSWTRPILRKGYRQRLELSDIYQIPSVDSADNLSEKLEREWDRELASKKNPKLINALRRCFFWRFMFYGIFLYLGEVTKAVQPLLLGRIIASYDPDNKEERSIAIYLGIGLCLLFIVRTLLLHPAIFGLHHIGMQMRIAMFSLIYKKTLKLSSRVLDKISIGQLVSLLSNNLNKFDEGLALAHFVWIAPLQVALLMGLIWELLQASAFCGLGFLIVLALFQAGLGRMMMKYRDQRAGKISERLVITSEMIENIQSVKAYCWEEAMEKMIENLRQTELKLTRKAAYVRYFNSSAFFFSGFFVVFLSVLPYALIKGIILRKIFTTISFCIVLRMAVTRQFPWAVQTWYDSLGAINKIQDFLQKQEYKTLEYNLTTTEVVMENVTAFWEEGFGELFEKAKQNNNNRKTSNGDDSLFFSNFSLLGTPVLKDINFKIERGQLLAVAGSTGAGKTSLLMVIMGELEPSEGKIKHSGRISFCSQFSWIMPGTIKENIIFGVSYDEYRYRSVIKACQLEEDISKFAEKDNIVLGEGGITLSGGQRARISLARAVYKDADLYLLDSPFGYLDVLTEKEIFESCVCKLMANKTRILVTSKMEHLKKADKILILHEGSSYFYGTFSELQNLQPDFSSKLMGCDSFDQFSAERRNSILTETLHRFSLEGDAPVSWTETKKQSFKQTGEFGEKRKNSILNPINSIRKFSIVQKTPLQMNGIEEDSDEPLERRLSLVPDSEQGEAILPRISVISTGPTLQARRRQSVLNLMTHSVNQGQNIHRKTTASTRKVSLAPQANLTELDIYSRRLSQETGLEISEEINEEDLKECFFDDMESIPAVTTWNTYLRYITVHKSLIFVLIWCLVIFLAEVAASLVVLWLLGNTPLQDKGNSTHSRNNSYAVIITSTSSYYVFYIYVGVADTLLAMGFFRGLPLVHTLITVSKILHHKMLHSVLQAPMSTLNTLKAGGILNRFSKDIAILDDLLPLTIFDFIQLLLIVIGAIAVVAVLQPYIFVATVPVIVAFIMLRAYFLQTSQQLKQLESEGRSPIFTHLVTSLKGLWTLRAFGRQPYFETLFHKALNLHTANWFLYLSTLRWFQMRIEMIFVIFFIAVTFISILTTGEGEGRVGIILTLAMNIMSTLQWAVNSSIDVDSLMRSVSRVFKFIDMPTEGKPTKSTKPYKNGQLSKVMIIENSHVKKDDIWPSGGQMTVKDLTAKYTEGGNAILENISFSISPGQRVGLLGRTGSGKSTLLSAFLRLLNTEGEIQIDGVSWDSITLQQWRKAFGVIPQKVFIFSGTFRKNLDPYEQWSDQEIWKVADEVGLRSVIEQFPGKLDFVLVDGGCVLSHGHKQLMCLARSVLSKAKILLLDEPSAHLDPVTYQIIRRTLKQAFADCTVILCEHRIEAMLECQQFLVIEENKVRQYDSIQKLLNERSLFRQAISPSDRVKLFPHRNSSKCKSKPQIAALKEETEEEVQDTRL

SMILES: O=C(O)c1ccc(/C=C2\SC(=S)N(c3cccc(C(F)(F)F)c3)C2=O)cc1 [Compound 5, 4-[[4-Oxo-2-thioxo-3-[3-(trifluoromethyl)phenyl]-5-thiazolidinylidene]methyl]benzoic acid]
- IC50 (CFTR): < 0.5 µM
- Cholera toxin-induced intestinal fluid secretion [1]: efficacy in reducing cholera toxin-induced intestinal fluid secretion
- Excretion and metabolism (in words) [2]: renal excretion with minimal metabolism
- Toxicity (in words) [2]: low toxicity

SMILES: O=C1/C(=C/c2ccc(-c3nn[nH]n3)cc2)SC(=S)N1c1cccc(C(F)(F)F)c1 [Compound 6, 5-[[4-(2H-Tetrazol-5-yl)phenyl]methylene]-2-thioxo-3-[3-(trifluoromethyl)phenyl]-4-thiazolidinone]
- Increase of water solubility compared with CFTRinh-172 ([3]; listed as Tetrazolo-172): > 10 fold and 11 fold
- % Cell viability (FRT cells): reduced
- Prevention of cyst formation (MDCK cell model): substantially better than by CFTRinh-172

SMILES: O=C(O)c1ccc(/C=C2\SC(=S)N(c3ccc(F)c(C(F)(F)F)c3)C2=O)cc1 [Compound 8]
- CFTR inhibition activity (in words) (human wildtype CFTR): intermediate activity

SMILES: O=C(O)c1cccc(/C=C2\SC(=S)N(c3ccc(F)c(C(F)(F)F)c3)C2=O)c1 [Compound 11]
- CFTR inhibition activity (in words) (human wildtype CFTR): intermediate activity

SMILES: Cc1cccc(N2C(=O)/C(=C/c3ccc(C(=O)O)cc3)SC2=S)c1 [Compound 12]
- CFTR inhibition activity (in words) (human wildtype CFTR): less active

SMILES: O=C1/C(=C/c2cc(Br)c(O)c(Br)c2)SC(=S)N1c1cccc(C(F)(F)F)c1 [Compound 14]
- CFTR inhibition activity (in words) (human wildtype CFTR): modest inhibition activity

SMILES: O=C1/C(=C/c2cc(Br)c(O)c(Br)c2O)SC(=S)N1c1cccc(C(F)(F)F)c1 [Compound 15]
- CFTR inhibition activity (in words) (human wildtype CFTR): modest inhibition activity

SMILES: Cc1c(N2C(=O)/C(=C/c3ccc(C(=O)O)cc3)SC2=S)cccc1C(F)(F)F [Compound 18, 4-[[4-Oxo-2-thioxo-3-[2-methyl-3-(trifluoromethyl)phenyl]-5-thiazolidinylidene]methyl] benzoic acid]
- % Cell viability (FRT cells): reduced

SMILES: O=C(O)c1ccc(/C=C2\SC(=S)N(c3ccc(Cl)c(C(F)(F)F)c3)C2=O)cc1 [Compound 24]
- CFTR inhibition activity (in words) (human wildtype CFTR): greatly reduced activity

SMILES: O=C(O)c1ccc(/C=C2\SC(=S)N(c3cc(C(F)(F)F)ccc3Cl)C2=O)cc1 [Compound 30]
- CFTR inhibition activity (in words) (human wildtype CFTR): greatly reduced activity

SMILES: O=C(O)COc1cccc(/C=C2\SC(=S)N(c3cccc(C(F)(F)F)c3)C2=O)c1 [Compound 36]
- CFTR inhibition activity (in words) (human wildtype CFTR): substantially reduced CFTR inhibition

SMILES: O=C1/C(=C/c2ccc(O)c(O)c2)SC(=S)N1c1cccc(C(F)(F)F)c1 [Compound 38]
- IC50 (μM) (human wildtype CFTR; [4]): Inactive

SMILES: COc1c(Br)cc(/C=C2\SC(=S)N(c3cccc(C(F)(F)F)c3)C2=O)c(O)c1Br [Compound 39]
- IC50 (μM) (human wildtype CFTR; [4]): Inactive

SMILES: COc1cc(Br)ccc1/C=C1\SC(=S)N(c2cccc(C(F)(F)F)c2)C1=O [Compound 40]
- IC50 (μM) (human wildtype CFTR; [4]): Inactive

SMILES: COc1ccc(/C=C2\SC(=S)N(c3cccc(C(F)(F)F)c3)C2=O)cc1 [Compound 41]
- IC50 (μM) (human wildtype CFTR; [4]): Inactive

SMILES: NC(=O)c1ccc(/C=C2\SC(=S)N(c3cccc(C(F)(F)F)c3)C2=O)cc1 [Compound 42]
- IC50 (μM) (human wildtype CFTR; [4]): Inactive

SMILES: O=C(NCCO)c1ccc(/C=C2\SC(=S)N(c3cccc(C(F)(F)F)c3)C2=O)cc1 [Compound 43]
- IC50 (μM) (human wildtype CFTR; [4]): Inactive

SMILES: NCCNC(=O)c1ccc(/C=C2\SC(=S)N(c3cccc(C(F)(F)F)c3)C2=O)cc1 [Compound 44]
- IC50 (μM) (human wildtype CFTR; [4]): Inactive

SMILES: CCOC(=O)c1ccc(/C=C2\SC(=S)N(c3cccc(C(F)(F)F)c3)C2=O)cc1 [Compound 45]
- IC50 (μM) (human wildtype CFTR; [4]): Inactive

SMILES: CC(=O)OCOC(=O)c1ccc(/C=C2\SC(=S)N(c3cccc(C(F)(F)F)c3)C2=O)cc1 [Compound 46]
- IC50 (μM) (human wildtype CFTR; [4]): Inactive

SMILES: O=C(O)c1ccc(/C=C2\SC(=S)N(Cc3cccc(C(F)(F)F)c3)C2=O)cc1 [Compound 47, 4-[[4-Oxo-2-thioxo-3-[(3-(trifluoromethyl)phenyl)methyl]-5-thiazolidinylidene]methyl] benzoic acid]
- IC50 (μM) (human wildtype CFTR; [5]): Inactive

SMILES: O=C(O)c1ccc(/C=C2\SC(=O)N(c3cccc(C(F)(F)F)c3)C2=O)cc1 [Compound 48, 4-[[3-[3-(trifluoromethyl)phenyl]-2,4-dioxo-5-thiazolidinylidene]methyl]benzoic acid]
- Reduction of CFTR inhibition potency compared with CFTRinh-172 (human wildtype CFTR; short-circuit current assays): 3.6 fold
- Increase of water solubility compared with CFTRinh-172 [3]: ~ 25 fold

SMILES: O=C(O)c1ccc(NC2=C(Cl)C(=O)N(c3cccc(C(F)(F)F)c3)C2=O)cc1 [Compound 50]
- CFTR inhibition activity (in words) (human wildtype CFTR): weak activity

SMILES: O=C(O)c1ccc(SC2CC(=O)N(c3cccc(C(F)(F)F)c3)C2=O)cc1 (stereo not drawn) [Compound 51, 4-[[2,5-dioxo-1-[3-(trifluoromethyl)phenyl]-3-pyrrolidinyl]thio]-benzoic acid]
- CFTR inhibition activity (in words) (human wildtype CFTR): moderate activity

SMILES: O=C(O)c1ccc(NC(=S)C2SC(=S)N(c3cccc(C(F)(F)F)c3)C2=O)cc1 (stereo not drawn) [Compound 52, 4-Oxo-[(3-trifluoromethyl)phenyl]-2-thioxo-N-[4-(carboxy)phenyl]-5-thiazolidinethio carboxamide]
- Water solubility (in words) [3]: highly water soluble

SMILES: O=C(O)c1ccc(NC(=S)C2SC(=S)N(c3cccc(C(F)(F)F)c3)C2=O)cc1O (stereo not drawn) [Compound 53, 4-Oxo-[(3-trifluoromethyl)phenyl]-2-thioxo-N-[(4-carboxy-3-hydroxy)phenyl]-5-thiazolidinethiocarboxamide]
- IC50 (human wildtype CFTR; [5]): 11 µM
- Water solubility (in words) [3]: highly water soluble

SMILES: O=C1C(C(=S)Nc2ccc(S(=O)(=O)O)cc2)SC(=S)N1c1cccc(C(F)(F)F)c1 (stereo not drawn) [Compound 54]
- IC50 (human wildtype CFTR; [5]): 25 µM

SMILES: O=C(O)c1ccc(Nc2nc(-c3cccc(C(F)(F)F)c3)cs2)cc1 [Compound 59]
- CFTR inhibition activity (in words) (human wildtype CFTR): weakly active

SMILES: O=C(O)c1cc(Nc2nc(-c3cccc(C(F)(F)F)c3)cs2)ccc1O [Compound 60]
- CFTR inhibition activity (in words) (human wildtype CFTR): weakly active

SMILES: O=C(O)c1ccc(Nc2nnc(-c3cccc(C(F)(F)F)c3)s2)cc1 [Compound 64, 4-[(5-(3-Trifluoromethylphenyl)-1,3,4-thiadiazol-2-yl)amino]-benzoic acid]
- IC50 (μM) (human wildtype CFTR; [5]): Inactive

SMILES: O=C(O)c1ccc(-n2cc(-c3cccc(C(F)(F)F)c3)nn2)cc1 [Compound 68, 4-[4-[3-(trifluoromethyl)phenyl]-1H-1,2,3-triazol-1-yl]-benzoic acid]
- IC50 (μM) (human wildtype CFTR; [5]): Inactive

SMILES: O=C(O)c1ccc(-n2cc(-c3ccc(C(F)(F)F)cc3)nn2)cc1 [Compound 69]
- IC50 (μM) (human wildtype CFTR; [5]): Inactive
